In test [1] the target is CDK2/Cyclin A2 (Homo sapiens) (UniProt P24941+P20248). Briefly: Inhibition of recombinant full length N-terminal GST tagged human CDK2/CyclinA expressed in baculovirus infected sf9 cells using histone H1 as substrate at 10 uM measured after 30 mins in presence of ATP by ADP-Glo kinase assay relative to control. (ADP-Glo first removes unused ATP, then detects ADP through luciferase.)

Test [2] concerns the target T1, Cyclin-dependent kinase 5/CDK5 activator 1 (Homo sapiens, UniProt Q00535+Q15078). Briefly: Inhibition of recombinant full length N-terminal GST tagged human CDK5/p25 expressed in baculovirus infected sf9 cells using histone H1 as substrate at 10 uM measured after 60 mins in presence of ATP by ADP-Glo kinase assay relative to control.
Target sequence in this assay (Q00535 whole entry): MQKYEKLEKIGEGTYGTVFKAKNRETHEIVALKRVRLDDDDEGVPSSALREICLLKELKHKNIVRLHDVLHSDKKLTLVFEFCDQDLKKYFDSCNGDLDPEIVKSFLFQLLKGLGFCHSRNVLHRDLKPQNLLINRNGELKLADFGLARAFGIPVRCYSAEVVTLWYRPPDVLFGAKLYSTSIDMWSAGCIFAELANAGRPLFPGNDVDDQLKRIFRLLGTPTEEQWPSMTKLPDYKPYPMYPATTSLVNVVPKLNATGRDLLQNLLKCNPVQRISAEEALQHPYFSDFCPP
Target sequence in this assay (Q15078 99-307 partner limits assumed): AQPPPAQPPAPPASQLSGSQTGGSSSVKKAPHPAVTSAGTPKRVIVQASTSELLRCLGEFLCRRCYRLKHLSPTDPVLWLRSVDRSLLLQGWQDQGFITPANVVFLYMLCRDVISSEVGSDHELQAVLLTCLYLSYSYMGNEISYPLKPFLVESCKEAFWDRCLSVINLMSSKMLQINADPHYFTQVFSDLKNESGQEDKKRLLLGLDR
Another test addresses CDK2/Cyclin A2 (Homo sapiens, UniProt P24941). The test is described as follows: Inhibition of recombinant full length N-terminal GST tagged human CDK2/CyclinA expressed in baculovirus infected sf9 cells using histone H1 as substrate measured after 30 mins in presence of ATP by ADP-Glo kinase assay. The essentials: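 CDK2/cyclin A kinase inhibition; Ki values from the average of at least two experiments.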

Test [3] has as its target Cyclin-dependent kinase 5/CDK5 activator 1 (Homo sapiens, UniProt Q00535). The test is described as follows: (§1) Inhibition of recombinant full length N-terminal GST tagged human CDK5/p25 expressed in baculovirus infected sf9 cells using histone H1 as substrate measured after 60 mins in presence of ATP by ADP-Glo kinase assay. It is filed as cell-based.
For test [4], the target named is Cyclin-dependent kinase 1/cyclin B1 (Homo sapiens, UniProt P06493). The test is described as follows: Inhibition of CDK1/CyclinB1 (unknown origin) using histone H1 (GGGPATPKKAKKL) as substrate incubated for 80 mins in presence of ATP by ADP-Glo kinase assay. It counts as protein-complex assay.
For test [5], the target named is Cyclin-dependent kinase 4/cyclin D1 (Homo sapiens, UniProt P11802). The test is described as follows: Inhibition of human recombinant N-terminal GST-tagged CDK4 (S4-E303 residues)/Cyclin D1 (Q4-I295 residues) expressed in sf9 cells using RB-CTF as substrate incubated for 90 mins in presence of ATP by ADP-Glo kinase assay.
The target in the next test is CDK6/cyclin D3 (Homo sapiens, UniProt Q00534). Briefly: Inhibition of human recombinant N-terminal GST-tagged CDK6 (M1-A326 residues) and His6 tagged Cyclin D3 (M1-L292 residues) expressed in sf9 cells using histone H1 (GGGPATPKKAKKL) as substrate incubated for 60 mins in presence of ATP by ADP-Glo kinase assay.
Another test addresses CDK9/cyclin T1 (Homo sapiens, UniProt P50750). Briefly: Inhibition of human recombinant full length N-terminal GST His6 fused CDK9 (M1 to F372 residues/ N-terminal His6 tagged Cyclin T1 (M1 to K726 residues) expressed in sf9 cells using RBER-IRStide as substrate incubated for 90 mins in presence of ATP by ADP-Glo kinase assay.
Test [6] has as its target Cyclin-dependent kinase 2/cyclin E1 (Homo sapiens, UniProt P24941). The test is described as follows: Inhibition of CDK2/Cyclin E (unknown origin) incubated for 30 to 120 mins in presence of ATP by ADP-Glo kinase assay. It is filed as protein-complex assay.
Another test concerns the target CDK7/Cyclin H/MNAT1 (Homo sapiens, UniProt P50613). Briefly: Inhibition of CDK7/cyclinH/MAT1 (unknown origin) using RBER-IRStide as substrate incubated for 120 mins in presence of ATP by ADP-Glo kinase assay. It counts as protein-complex assay.
A further test deals with MV4-11. The test is described as follows: Antiproliferative activity against human MV4-11 cells assessed as growth inhibition measured after 72 hrs by resazurin assay. It is filed as functional. The following applies: MV4-11, 72 h. In short, it runs like this:
(§2)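 Leukemia cells exposed to compound for 72 h; viability read by resazurin reduction. GI50 (concentration giving 50% inhibition of proliferation) reported as mean ± SD of three independent experiments.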
For orientation: The colour change of resazurin is a common sign of viable cells or microbes.

Test [7] concerns the target T1, Cyclin-dependent kinase 5/CDK5 activator 1. Described as §1. It is filed as cell-based. The following applies: sf9.
Target sequence in this assay (Q00535 whole entry): as the sequence (Q00535 whole entry) above
Target sequence in this assay (Q15078 whole entry): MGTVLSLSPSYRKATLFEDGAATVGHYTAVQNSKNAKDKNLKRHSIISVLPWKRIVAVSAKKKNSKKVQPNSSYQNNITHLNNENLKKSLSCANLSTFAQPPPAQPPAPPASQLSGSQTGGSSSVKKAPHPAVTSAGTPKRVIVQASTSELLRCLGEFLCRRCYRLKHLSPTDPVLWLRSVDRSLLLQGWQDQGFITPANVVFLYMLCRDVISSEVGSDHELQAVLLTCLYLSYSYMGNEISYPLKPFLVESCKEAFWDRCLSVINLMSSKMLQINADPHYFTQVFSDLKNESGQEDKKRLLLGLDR
The test system of the next test is MOLM-13. The test is described as follows: Antiproliferative activity against human MOLM13 cells assessed as growth inhibition measured after 72 hrs by resazurin assay. It is filed as functional. The following applies: MOLM-13, 72 h. In short, it runs like this:
as §2

The structures appear in SMILES notation. The source made the active and inactive calls. The calls are words filed in the database; no cut-off is given here.

Sequence of Cyclin-dependent kinase 5/CDK5 activator 1 (Homo sapiens, UniProt Q00535) (Q00535 whole entry): as the sequence (Q00535 whole entry) above
Sequence of Cyclin-dependent kinase 5/CDK5 activator 1 (Homo sapiens, UniProt Q00535) (Q15078 whole entry, further chain): as the sequence (Q15078 whole entry) above
Sequence of Cyclin-dependent kinase 1/cyclin B1 (P06493 whole entry, the tested form may be a part): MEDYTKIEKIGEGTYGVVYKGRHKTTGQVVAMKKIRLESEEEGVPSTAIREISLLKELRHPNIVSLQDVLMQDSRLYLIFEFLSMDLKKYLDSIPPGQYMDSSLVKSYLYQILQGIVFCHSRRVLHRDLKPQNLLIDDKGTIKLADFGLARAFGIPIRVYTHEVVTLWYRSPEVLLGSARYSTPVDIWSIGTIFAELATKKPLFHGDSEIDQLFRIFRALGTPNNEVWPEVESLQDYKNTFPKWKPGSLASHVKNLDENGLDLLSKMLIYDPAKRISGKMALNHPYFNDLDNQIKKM
Sequence of Cyclin-dependent kinase 1/cyclin B1 (P14635 whole entry, further chain, the tested form may be a part): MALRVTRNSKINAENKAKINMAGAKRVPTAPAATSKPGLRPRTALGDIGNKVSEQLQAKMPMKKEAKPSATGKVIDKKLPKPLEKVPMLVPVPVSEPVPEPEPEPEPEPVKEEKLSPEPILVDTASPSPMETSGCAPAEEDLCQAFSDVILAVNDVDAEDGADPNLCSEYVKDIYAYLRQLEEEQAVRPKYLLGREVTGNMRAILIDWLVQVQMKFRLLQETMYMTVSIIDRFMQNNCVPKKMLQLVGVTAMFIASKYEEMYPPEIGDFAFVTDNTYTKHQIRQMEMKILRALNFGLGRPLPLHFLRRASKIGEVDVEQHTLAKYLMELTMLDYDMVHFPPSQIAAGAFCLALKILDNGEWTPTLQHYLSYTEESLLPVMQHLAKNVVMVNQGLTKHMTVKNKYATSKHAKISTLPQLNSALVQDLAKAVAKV
Sequence of CDK9/cyclin T1 (O60563 whole entry, the tested form may be a part): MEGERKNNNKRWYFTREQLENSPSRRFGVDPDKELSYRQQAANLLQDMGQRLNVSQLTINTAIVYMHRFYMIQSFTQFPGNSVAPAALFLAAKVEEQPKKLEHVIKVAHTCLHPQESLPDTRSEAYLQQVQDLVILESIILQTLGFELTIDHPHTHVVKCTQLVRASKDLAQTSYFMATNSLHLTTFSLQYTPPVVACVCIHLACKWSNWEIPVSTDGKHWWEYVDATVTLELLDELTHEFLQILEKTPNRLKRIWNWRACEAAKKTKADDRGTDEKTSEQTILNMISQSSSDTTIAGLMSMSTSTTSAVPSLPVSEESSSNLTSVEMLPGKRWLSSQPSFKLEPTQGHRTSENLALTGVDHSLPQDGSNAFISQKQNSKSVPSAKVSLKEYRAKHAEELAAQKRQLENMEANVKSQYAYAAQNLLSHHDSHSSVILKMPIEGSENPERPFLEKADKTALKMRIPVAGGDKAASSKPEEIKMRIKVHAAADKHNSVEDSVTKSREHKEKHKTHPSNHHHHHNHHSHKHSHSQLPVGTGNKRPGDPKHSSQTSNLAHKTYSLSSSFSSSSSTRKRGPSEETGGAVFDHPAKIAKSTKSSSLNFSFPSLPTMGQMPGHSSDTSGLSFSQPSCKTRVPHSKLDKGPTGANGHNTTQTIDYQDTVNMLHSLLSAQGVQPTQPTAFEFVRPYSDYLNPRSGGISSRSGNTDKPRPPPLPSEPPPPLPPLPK
Sequence of CDK9/cyclin T1 (P50750 whole entry, the tested form may be a part): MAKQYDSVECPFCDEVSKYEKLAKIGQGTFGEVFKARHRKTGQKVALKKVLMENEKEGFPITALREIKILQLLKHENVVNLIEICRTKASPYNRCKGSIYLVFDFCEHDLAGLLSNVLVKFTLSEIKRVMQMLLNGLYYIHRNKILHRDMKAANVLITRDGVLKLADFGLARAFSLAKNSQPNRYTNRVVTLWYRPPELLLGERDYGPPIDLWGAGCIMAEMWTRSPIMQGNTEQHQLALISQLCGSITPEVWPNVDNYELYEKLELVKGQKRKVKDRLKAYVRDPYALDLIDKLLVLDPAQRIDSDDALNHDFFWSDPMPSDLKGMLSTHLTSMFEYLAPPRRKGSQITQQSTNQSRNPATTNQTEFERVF
Sequence of CDK6/cyclin D3 (P30281 whole entry, the tested form may be a part): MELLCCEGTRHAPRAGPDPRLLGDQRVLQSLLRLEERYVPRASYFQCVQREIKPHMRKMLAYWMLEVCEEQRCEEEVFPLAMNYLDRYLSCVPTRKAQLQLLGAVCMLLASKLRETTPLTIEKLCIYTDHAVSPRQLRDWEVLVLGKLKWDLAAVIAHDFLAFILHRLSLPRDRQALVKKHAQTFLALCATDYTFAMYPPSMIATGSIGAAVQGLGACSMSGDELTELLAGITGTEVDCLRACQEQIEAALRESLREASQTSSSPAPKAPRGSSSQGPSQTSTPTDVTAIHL
Sequence of CDK6/cyclin D3 (Q00534 whole entry, the tested form may be a part): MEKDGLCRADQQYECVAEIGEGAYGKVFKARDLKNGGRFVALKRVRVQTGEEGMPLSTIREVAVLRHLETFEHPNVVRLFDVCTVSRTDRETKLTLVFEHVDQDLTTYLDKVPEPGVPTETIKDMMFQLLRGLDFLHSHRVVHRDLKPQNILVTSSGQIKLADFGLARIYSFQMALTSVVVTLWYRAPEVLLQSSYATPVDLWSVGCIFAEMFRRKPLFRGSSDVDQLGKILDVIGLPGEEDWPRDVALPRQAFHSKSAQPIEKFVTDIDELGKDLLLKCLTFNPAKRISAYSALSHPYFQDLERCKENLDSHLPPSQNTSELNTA
Sequence of CDK7/Cyclin H/MNAT1 (P51946 whole entry): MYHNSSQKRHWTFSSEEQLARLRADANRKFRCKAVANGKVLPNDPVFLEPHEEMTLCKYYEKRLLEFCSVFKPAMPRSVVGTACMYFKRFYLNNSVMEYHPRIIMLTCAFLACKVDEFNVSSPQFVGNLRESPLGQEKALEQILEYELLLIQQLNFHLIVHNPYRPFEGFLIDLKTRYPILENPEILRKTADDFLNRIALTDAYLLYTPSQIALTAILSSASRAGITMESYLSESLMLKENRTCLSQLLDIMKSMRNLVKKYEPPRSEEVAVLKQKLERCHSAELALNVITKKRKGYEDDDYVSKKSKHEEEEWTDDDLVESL
Sequence of CDK7/Cyclin H/MNAT1 (P50613 whole entry): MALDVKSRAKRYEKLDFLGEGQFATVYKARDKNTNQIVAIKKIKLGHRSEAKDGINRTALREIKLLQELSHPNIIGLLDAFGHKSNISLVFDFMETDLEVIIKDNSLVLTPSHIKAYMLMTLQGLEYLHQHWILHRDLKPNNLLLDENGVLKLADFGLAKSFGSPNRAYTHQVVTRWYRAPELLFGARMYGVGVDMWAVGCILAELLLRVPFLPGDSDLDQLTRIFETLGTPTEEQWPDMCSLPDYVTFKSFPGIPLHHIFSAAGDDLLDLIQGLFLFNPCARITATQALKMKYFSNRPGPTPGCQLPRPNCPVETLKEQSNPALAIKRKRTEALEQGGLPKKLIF
Sequence of CDK7/Cyclin H/MNAT1 (P51948 whole entry, further chain): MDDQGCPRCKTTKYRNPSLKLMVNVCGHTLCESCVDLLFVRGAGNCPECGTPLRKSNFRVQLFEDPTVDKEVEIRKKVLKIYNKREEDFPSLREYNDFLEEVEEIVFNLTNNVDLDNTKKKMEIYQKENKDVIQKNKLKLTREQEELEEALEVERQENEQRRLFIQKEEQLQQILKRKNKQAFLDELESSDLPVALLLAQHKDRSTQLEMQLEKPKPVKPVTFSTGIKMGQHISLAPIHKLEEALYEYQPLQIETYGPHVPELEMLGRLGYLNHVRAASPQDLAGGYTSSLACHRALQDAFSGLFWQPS

The inhibition is the change of the read-out against control, counted positive when it falls. In general, Ki refers to a dissociation constant, usually derived from enzyme kinetics or from competition with a known ligand. For orientation: GI50 means the concentration that inhibits growth by half. On to `Cc1ccccc1Nc1ncc2c(n1)CCCC2`, for which the results for the inhibition in test [1] and in test [2] were 54% and 82%, respectively. The Ki on CDK2/Cyclin A2 is 4.12 µM; in test [3], 0.99 µM; in test [4], over 5 µM; in test [5] it was over 5 µM; at CDK6/cyclin D3, over 5 µM; at CDK9/cyclin T1, over 5 µM. For the same molecule, the Ki (in test [6]; on CDK7/Cyclin H/MNAT1) was over 5 µM throughout. Besides, the GI50 in the test on MV4-11 was over 10 µM.

As for `Cc1ccc(Nc2ncc3c(n2)CCCC3)cc1`, the inhibition turned out to be 58% in [1] and 77% in [2]. The Ki is 4.54 µM on CDK2/Cyclin A2; 1.44 µM in test [3]; over 5 µM in [4]; over 5 µM in test [5]; over 5 µM on CDK6/cyclin D3; over 5 µM at CDK9/cyclin T1. In addition, the inhibition constant (Ki) (in test [6]; at CDK7/Cyclin H/MNAT1) was over 5 µM in each case. Moreover, the GI50 in the test with MV4-11 turned out to be 6 µM.

In the case of `CCc1cccc(Nc2ncc3c(n2)CCCC3)c1`, the inhibition in test [1] stood at 39%; in [2], 78%. The Ki on CDK2/Cyclin A2 was over 5 µM; in test [3], 1.23 µM; in test [4], over 5 µM; in test [5] it was over 5 µM; on CDK6/cyclin D3, over 5 µM; at CDK9/cyclin T1, over 5 µM. Further, the Ki (in test [6]; on CDK7/Cyclin H/MNAT1) was over 5 µM in each case. For the same molecule, in the test on MV4-11, the concentration for 50% growth inhibition (GI50) amounted to 2.6 µM.

Take `COc1cccc(Nc2ncc3c(n2)CCCC3)c1`: the results for the inhibition in [1] and in test [2] were 93% and 85%, respectively. The Ki was 1.11 µM on CDK2/Cyclin A2; 1.01 µM in [3]; over 5 µM in test [4]; over 5 µM in [5]; over 5 µM on CDK6/cyclin D3; over 5 µM at CDK9/cyclin T1. Further, the Ki (in [6]; at CDK7/Cyclin H/MNAT1) was over 5 µM each time. Also, in the test on MV4-11, the concentration for 50% growth inhibition (GI50) is 2.28 µM.

For the molecule `O=[N+]([O-])c1cccc(Nc2ncc3c(n2)CCCC3)c1`, the inhibition came to 87% in test [1] and 83% in test [2]. Also, the Ki on CDK2/Cyclin A2 was 1.1 µM; in test [3], 1.26 µM; in test [4], over 5 µM; in [5], over 5 µM; at CDK6/cyclin D3, over 5 µM; at CDK9/cyclin T1, over 5 µM. Further, the Ki (in [6]; at CDK7/Cyclin H/MNAT1) was over 5 µM in each case. Further, the concentration for 50% growth inhibition (GI50) in the test with MV4-11 came to 3.5 µM.

On to `CC1(C)CC(=O)c2cnc(NC(=O)c3ccc(F)cc3)nc2C1`, for which the Ki result in test [7] is listed as “Not Active”.

With `FC(F)(F)Oc1ccccc1Nc1ncc2c(n1)CCCC2`, the inhibition result in test [1] is “inactive”. For the same molecule, in [2], the inhibition was 9%.

For `COc1ccc(Nc2ncc3c(n2)CCC3)cc1`, the Ki in [3] turned out to be 1.72 µM. For the same molecule, the figures for the GI50 with MOLM-13 and with MV4-11 were 1.1 µM and 0.84 µM, respectively.

`CCOc1ccccc1Nc1ncc2c(n1)CCCC2`: the results for the inhibition in test [1] and in [2] were 2% and 4%, respectively.

Take `FC(F)(F)c1ccc(Nc2ncc3c(n2)CCCC3)cc1`: the results for the inhibition in test [1] and in test [2] were 7% and 6%, respectively.

`COc1ccc(Nc2ncc3c(n2)CCCC3)cc1`: the inhibition in test [1] was determined as 3%; in test [2] it was 1%.

In the case of `COc1ccccc1Nc1ncc2c(n1)CCCC2`, the inhibition came out at 2% in [1] and 22% in [2].

What is called IC50 is the concentration that inhibits the measured activity by half. As to `c1ccc(Nc2ncc3c(n2)CCCC3)cc1`, in [3], the IC50 turned out to be 1.76 µM and the Ki is 0.88 µM. In addition, the GI50 in the test with MOLM-13 was 5.63 µM. Moreover, in the test with MV4-11, the GI50 worked out at 9.83 µM.

Consider `O=C(Nc1cccc(CN2CCCC2)c1)c1n[nH]c2ccccc12`, for which, in test [3], the Ki is 2.03 µM. In addition, the GI50 was determined as 3.83 µM with MOLM-13 and 8.62 µM in the test with MV4-11.

On to `FC(F)(F)c1cccc(Nc2ncc3c(n2)CCCC3)c1`, for which the inhibition in test [1] is 7%; in test [2], 5%.

Regarding `COc1cc(Cl)ccc1Nc1ncc2c(n1)CCCC2`, the inhibition entry in test [1] is “inactive”. Also, the inhibition in [2] came out at 45%.

With `Cc1c(Nc2ncc3c(n2)CCCC3)cccc1NS(C)(=O)=O`, the inhibition in test [2] came to 63%.

Turning to `FC(F)(F)c1ccccc1Nc1ncc2c(n1)CCCC2`, the inhibition in [1] amounted to 8%; in test [2] it was 10%.

For the molecule `COc1ccc(Nc2ncc3c(n2)CCCC3)c(OC)c1F`, the inhibition was 7% in test [1] and 21% in test [2].
